According to ChEMBL document CHEMBL1147105, “In vitro and in vivo activities of PD 0305970 and PD 0326448, new bacterial gyrase/topoisomerase inhibitors with potent antibacterial activities versus multidrug-resistant gram-positive and fastidious organism groups” (2007):
In brackets after ≈: the same amount, converted by molar mass. Activity calls are given as the source filed them.

Experiments:
Escherichia coli = assay: Antibacterial efficacy against Escherichia coli Vogel infected orally dosed CD1 mouse model; type: functional
In short: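 Female CD1 mice, 6–8 weeks old (18–22 g), challenged intraperitoneally (0.5 ml) with ≥100 median lethal doses suspended in 20% hog gastric mucin. Single oral gavage dose at the time of challenge, in 0.5% methylcellulose. Untreated controls of 10 mice per group. PD50 (mg/kg), the dose protecting 50% of mice from lethal infection, calculated by probit analysis.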

Streptococcus pneumoniae [1] = assay: Bactericidal activity against Streptococcus pneumoniae SV1 at 0.008 ug/ml by time-kill study; type: functional, organism-based
In short: (§1)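 Time-kill in 10 ml of cation-adjusted Mueller-Hinton broth with 3% lysed horse blood, without agitation. Multiples of MIC tested. Samples taken at 0, 2, 4, 6 and 24 h and plated on tryptic soy agar with 5% sheep blood after ≥250-fold dilution, detection limit 10 CFU/ml. Counts read after 24 h at 35°C. Bactericidal defined as a ≥3 log10 drop from the starting inoculum within 24 h.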

Streptococcus pyogenes [2] = assay: Bactericidal activity against Streptococcus pyogenes C203 at 0.008 ug/ml by time-kill study; type: functional, organism-based; in short: as §1
Streptococcus pneumoniae [3] = assay: Antibacterial activity against Streptococcus pneumoniae 7785; type: functional
Streptococcus pneumoniae [4] = assay: Antibacterial activity against Streptococcus pneumoniae SVI infected once daily orally dosed CD1 mouse; type: functional; details: po; for ED50: read-out: PD50
In short: (§2)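 Pneumonia model in CD1 mice (n = 8), anaesthetised with ketamine i.p. Intranasal instillation of 50 μl of broth culture (10^8–10^9 CFU/ml, OD600 0.70), confirmed by plate counts. Oral therapy began 24 h post-challenge. Dosing was either once daily for 1 day or twice daily for 3 days. The result was given as the PD50 (mg/kg).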

Streptococcus pneumoniae [5] = assay: Antibacterial activity against Streptococcus pneumoniae 1-970-2 with gyrB Asp435Glu, Glu475Ala and parE Pro475Ser mutation; type: functional
Streptococcus pneumoniae [6] = assay: Bactericidal activity against Streptococcus pneumoniae SV1 at 2 ug/ml by time-kill study; type: functional, organism-based; in short: as §1
Streptococcus pneumoniae [7] = assay: Antibacterial activity against Streptococcus pneumoniae 1-970-1 with gyrB Asp435Glu mutation; type: functional
Streptococcus pneumoniae [8] = assay: Antibacterial activity against quinolone-resistant Streptococcus pneumoniae SP4333 infected twice daily orally dosed CD1 mouse; type: functional; details: po; for ED50: read-out: PD50; in short: as §2
Streptococcus pyogenes [9] = assay: Bactericidal activity against Streptococcus pyogenes C203 at 2 ug/ml by time-kill study; type: functional, organism-based; in short: as §1

## Cc1c(N2CC[C@@H]([C@H](C)N)C2)c(F)cc2c(=O)n(N)c(=O)n(C3CC3)c12
Escherichia coli
  MIC: 1 µg/mL (≈ 2.77 µM)
Escherichia coli; read-out: PD50
  ED50: 82 mg/kg
Streptococcus pneumoniae [1]
  Activity: Active
Streptococcus pyogenes [2]
  Activity: Active
Streptococcus pneumoniae [3]
  MIC: 0.03 µg/mL (≈ 0.083 µM)
Streptococcus pneumoniae [4]
  MIC: 0.008 µg/mL (≈ 0.0221 µM)
  ED50: 3.2 mg/kg
Streptococcus pneumoniae [5]
  MIC: 0.125 µg/mL (≈ 0.346 µM)
Streptococcus pneumoniae [6]
  Activity: Active
Streptococcus pneumoniae [7]
  MIC: 0.06 µg/mL (≈ 0.166 µM)
Streptococcus pneumoniae [8]
  MIC: 0.03 µg/mL (≈ 0.083 µM)
  ED50: 4.1 mg/kg
Streptococcus pyogenes [9]
  Activity: Active

## C[C@H]1COc2c(N3CCN(C)CC3)c(F)cc3c(=O)c(C(=O)O)cn1c23.C[C@H]1COc2c(N3CCN(C)CC3)c(F)cc3c(=O)c(C(=O)O)cn1c23.O [LEVOFLOXACIN]
Streptococcus pneumoniae [4]
  ED50: 69 mg/kg
Streptococcus pneumoniae [8]
  ED50: > 200 mg/kg
